A short description of this data set: Toxicity liver stage against HepG2, at 10uM. Details: test concentration 10 uM, cell line HepG2-A16-CD81EGFP. It is filed as cell-based. Conditions: human, HepG2-A16-CD81EGFP cells; read-out: INHIBITION
Summed up: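 Uninfected HepG2-A16-CD81EGFP cells, 3 × 10^3 per well, 1536-well, plated on prespotted compound at 10 μM final, parasite-free screening media added to match infected plates; puromycin 10 μM positive, DMSO 0.5% negative; run in parallel with 48 h PbLuc assay at 37 °C, 5% CO2; viability by CellTiter-Glo luminescence, normalized to controls.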

For `COCCCNC(=O)N1CCC(CNC(=O)c2cnn(C)c2)CC1`, the cytotoxicity at 10 µM was -1.3%. As to `CN1CCCCC1c1ncc2c(n1)CCN(Cc1ccccc1Cl)C2` (stereo unspecified), the cytotoxicity at 10 µM is -1.67%. Turning to `C[S+]([O-])c1nncn1CC(=O)c1ccc2c(c1)CCC2` (stereo unspecified), the cytotoxicity at 10 µM was -1.88%. As to `COc1cn(-c2ccccc2)nc1C(=O)NCCN1CCCC(C)C1` (stereo unspecified), the cytotoxicity at 10 µM was determined as 2.12%. In the case of `COC(=O)CC(c1cccnc1)c1oc(C)cc(=O)c1O` (stereo unspecified) it was -0.191%. `CC(NC(=O)CCCN(C)C)c1cn(-c2ccccc2)nn1` (stereo unspecified): the cytotoxicity at 10 µM was -22.7%. With `CNC(=O)N1CCC2(CC1)c1ncc(C)n1CCN2C` the figure was 5.22%. In the case of `CS(=O)(=O)N[C@@H]1CN(Cc2ccc3ncccc3c2)C[C@H]1O` it was -4.34%; in that of `Cc1c(C(=O)O)nnn1-c1cccc2cccnc12`, 5.31%; in that of `Cc1cncc(C2CCCN(CC3CCC3)C2)n1` (stereo unspecified), -7.41%.

Take `CN1CCCCC1CCC(=O)NCCCn1nccc1C1CC1` (stereo unspecified): the cytotoxicity at 10 µM was -22.9%. In the case of `CNC(=O)c1sc2ccccc2c1C1CCN(c2cc(C)nc(C)n2)C1` (stereo unspecified) it was 10.8%; in that of `COc1cccc2c1N(CC(=O)Nc1ccc(Br)cn1)CCC2`, 36.5%; in that of `COC(=O)c1cccc(S(=O)(=O)NC(=O)c2cccc(OC)c2OC)c1`, 12.2%.

With `Cc1nccc(-c2cccc(NCC(=O)N3CCNC3=O)c2)n1`, the cytotoxicity at 10 µM was found to be 1.9%. As to `COCC1CN(C(=O)COc2ccc(C)cc2)Cc2cn(C)nc21` (stereo unspecified), the cytotoxicity at 10 µM was 2.49%. Regarding `CCC1=N[C@@]2(CC[C@@H]3CN(C(=O)NCc4cccc(F)c4)C[C@@H]32)C(=O)N1`, the cytotoxicity at 10 µM is -69.4%. In the case of `Cc1nc(C2CCCN(C(=O)c3cc(C)sc3C)C2)no1` (stereo unspecified) it was 6.86%; in that of `CN1CCN(CC(=O)NCc2ccco2)Cc2ccccc21`, -3.81%; in that of `CC(=O)N1CCCC(c2ccc(Cc3ccccc3)cn2)C1` (stereo unspecified), -20.6%. As to `CCCn1nc2c(cc1=O)CN(Cc1nc(CCOC)no1)CC2`, the cytotoxicity at 10 µM was -2.7%. In the case of `Cc1nc(C(=O)N2CCCC(c3cc(C(F)(F)F)[nH]n3)C2)c[nH]1` (stereo unspecified) it was -0.945%; in that of `Cc1ncsc1C(=O)NCc1ccnc(OCC(F)(F)F)c1`, -1.37%; in that of `Cc1c[nH]cc1C(=O)N1CCN(Cc2nc(C(C)C)no2)CC1`, -4.54%. As for `FC(F)(F)c1ccc(-c2n[nH]c3c2CN(CC2CCOC2)CC3)cc1` (stereo unspecified), the cytotoxicity at 10 µM was -52.1%.

For the compound `Cc1ccc(OCC2CCCN(Cc3ccc(CO)o3)C2)cc1` (stereo unspecified), the cytotoxicity at 10 µM was 5.66%. With `CCN(C)C(=O)c1ccc(N(C)Cc2cc(-c3ccncc3)no2)nc1` the figure was -2.04%; with `Fc1ccc(CN2CCCC2c2cncc(-n3ccnc3)n2)cc1` (stereo unspecified), 5.82%; with `CSCc1nc(CCNC(=O)C2CCCN(C(C)=O)C2)cs1` (stereo unspecified), -4.84%. With `Cn1c2c(ccc1=O)CC(Nc1ncc(F)cn1)CC2` (stereo unspecified) the figure was -143%; with `Cc1ncsc1CCN(C)C(=O)CN1CC2(CCCC2)CC1=O`, 2.19%. As for `CCOc1cc(NC(=O)NCCn2cnnc2CC)ccc1C`, the cytotoxicity at 10 µM is -7.37%.

Turning to `COCC(=O)N1CCC2(CCN(Cc3ccccn3)CC2)CC1`, the cytotoxicity at 10 µM was -6.62%. On to `O=S(=O)(Nc1cnc(N2CCOCC2)nc1)c1cccc(F)c1`, for which the cytotoxicity at 10 µM is -19.2%. `CSc1nc(C)cc(N2CCC(c3ncc[nH]3)CC2)n1`: the cytotoxicity at 10 µM was -10.6%. Regarding `Cc1cc(N2CCOCC2)ccc1NC(C)c1nc(C(C)(C)C)no1` (stereo unspecified), the cytotoxicity at 10 µM was -12.7%.

Consider `CCOCC1CN(Cc2cccc(C#N)c2)Cc2nccn2C1` (stereo unspecified), for which the cytotoxicity at 10 µM is -8.22%. In the case of `COc1ccccc1[C@@H]1CN(Cc2nccn2C)C[C@H]1C(=O)O` it was -4.83%; in that of `CCOC(=O)[C@]12CCCN(Cc3ccco3)C[C@H]1CN(S(C)(=O)=O)C2`, 6.86%. With `CCn1nccc1CNC(=O)C1CCCCC1` the figure was -0.488%; with `CC(C)CCC(=O)N1CC[C@@H]2[C@H](CC1)N(S(C)(=O)=O)CCS2(=O)=O`, 3.7%. Consider `CC1=N[C@@]2(CC[C@@H]3CN(CC(C)C)C[C@@H]32)C(=O)N1`, for which the cytotoxicity at 10 µM was determined as 6.5%. In the case of `Cc1cc(N(C)Cc2ccsc2)n2nc(C)c(C)c2n1` it was 1.7%. In the case of `COc1c(CNC2CCc3ccccc32)c(C(C)C)nn1C` (stereo unspecified) it was 0.441%. With `O=C(NCCc1cc(N2CCOCC2)nc(NC2CC2)n1)C1CC1` the figure was -0.995%; with `Cc1ccc(-n2cc(CN3CCOCC3)c(-c3cccc(C)c3)n2)cc1`, -0.906%. With `CCS(=O)(=O)N1CCC2(CC1)CN(Cc1ccccn1)C(=O)CO2`, the cytotoxicity at 10 µM was 3.01%. As for `CS(=O)(=O)N1CCCC12CCN(Cc1nccs1)C2` (stereo unspecified), the cytotoxicity at 10 µM is 2.26%. In the case of `O=C([C@H]1C[C@H]2OCC[C@H]2N(Cc2ccc(F)cc2)C1)N1CCCCO1` it was -65.5%.

Turning to `CN(Cc1ccc(C#N)cc1)c1ncc(C(N)=O)cc1Cl`, the cytotoxicity at 10 µM was 18.5%. In the case of `Cc1ncc(CN2CCOC(c3ccc(-c4cnn(C)c4)cn3)C2)s1` (stereo unspecified) it was -23%; in that of `CCN(CC)C(=O)[C@@H]1C[C@@H](N)CN1c1nc(N(C)C)nc(C)c1C`, -24.4%; in that of `Cc1ncc2c(n1)CCN(C(C(N)=O)c1ccccc1)C2` (stereo unspecified), -2.62%. As for `COc1cccc(CNC(=O)c2cc(C)nc(N3CCCCC3)n2)c1`, the cytotoxicity at 10 µM was 20%. With `COc1ccc(C)cc1S(=O)(=O)N[C@H]1CN(C(C)=O)C[C@@H]1C1CC1` the figure was -3.64%; with `O=C(Cc1ccccn1)N1CCN(CC2CC2)c2ncccc2C1`, 1.34%; with `CN(C)S(=O)(=O)N1C[C@H]2CC[C@@H](C1)N(CCC(=O)NCc1ccco1)C2`, -6.74%. Regarding `COCCN(C)C[C@@H]1CN(C(=O)c2c(F)ccc(OC)c2F)C[C@@H]1CO`, the cytotoxicity at 10 µM came out at 0.45%. With `CCOC(=O)[C@]12CCCN(Cc3cccs3)C[C@H]1CN(C(C)C)C2` the figure was 12.2%. With `Cc1nn(C)c(Cl)c1CNCc1ccc(OCC(N)=O)cc1`, the cytotoxicity at 10 µM was 1.08%. In the case of `Cc1ccc(CNC(=O)NCCCO)cc1`, the cytotoxicity at 10 µM is -16.2%. On to `Cc1cccc(CO[C@@H]2C[C@H]3CN(C(=O)c4cnccn4)CCN3C2)n1`, for which the cytotoxicity at 10 µM is -1.79%. In the case of `CC(c1ccco1)n1cc(-c2cc(CN3CCCC3)cs2)nn1` (stereo unspecified) it was -23.6%.

With `CCn1cc(CNC(=O)CCn2ncc3c(Cl)cccc32)cn1`, the cytotoxicity at 10 µM turned out to be 10.9%. In the case of `COC1CCN(C(=O)C2CCCC2)CC(=O)N(C)c2ccccc21` (stereo unspecified) it was -8.88%; in that of `Cc1ccc(F)cc1S(=O)(=O)N1C[C@@H](C)[C@@](C)(O)C1`, -0.784%. In the case of `CC(C)N(Cc1nc2c(cnn2C)c(=O)[nH]1)c1ccccc1` it was -12.6%; in that of `CC(C)C(=O)N1CCN(Cc2csc(-c3ncccn3)n2)CC1`, -5.1%. In the case of `CCc1ccccc1CNC(=O)CNCC(F)(F)F` it was 10.6%; in that of `CCOCC1CN(C(=O)c2ccoc2)Cc2cnn(C)c21` (stereo unspecified), 0.13%; in that of `CC(C)c1noc(CCCC(=O)N2CCN(Cc3ccncc3)CC2)n1`, -6.59%. `O=c1n(CCn2cccc2)nc(C2CCNCC2)n1Cc1ccccc1`: the cytotoxicity at 10 µM is -2.06%. With `Cc1cnn(CC2CCCN2C(=O)CCc2ccsc2)c1` (stereo unspecified) the figure was -1.64%; with `Cc1ccc(-c2ccnc(N(C)CC3CCCN3C)n2)c(C)n1` (stereo unspecified), -9.66%; with `Cc1nc(CN2CCCC(Nc3ncnc4ccccc34)C2)no1` (stereo unspecified), 50%. For the compound `O=C(CSc1nnc2n1N=CN(c1ccccc1)C2)c1ccccc1`, the cytotoxicity at 10 µM came out at 9.11%. As for `COc1ccc(-c2cnc(N)nc2C2CCCNC2)cc1` (stereo unspecified), the cytotoxicity at 10 µM was -1.51%. In the case of `CNc1cccc(C2CCCN(C(=O)c3cscn3)C2)n1` (stereo unspecified) it was -11.3%; in that of `CCN(CC)CCn1cnc(-c2ccccc2)c1-c1cnc(C)s1`, 3.33%; in that of `Cc1cnc(C(=O)N2Cc3ccccc3OC3(CCOCC3)C2)cn1`, -1.54%. For `Cn1ccnc1CN1CCC2(CC(=O)N(c3cccc(F)c3)C2)C1` (stereo unspecified), the cytotoxicity at 10 µM turned out to be 6.97%. On to `COCCN1CCCc2sc(C(=O)N3CCCN(C)CC3)nc21`, for which the cytotoxicity at 10 µM worked out at 0.534%. Take `CCOCc1nc(N2CCCC2)sc1C(=O)NCc1ccco1`: the cytotoxicity at 10 µM is -1.89%. As for `Cc1nc(CC2CCN(C(=O)C(c3ccccc3C)N(C)C)CC2)no1` (stereo unspecified), the cytotoxicity at 10 µM was 4.66%.

Regarding `COc1ccccc1C1(CNc2nnc(C)c(C)c2C#N)CCOCC1`, the cytotoxicity at 10 µM was 6.77%. In the case of `CC(C)CN1CCC(NC(=O)N(C)Cc2csc3ccccc23)CC1` it was -52.9%. With `Cc1nc(C2(NCc3ccc(C#N)cc3F)CCCCC2)no1`, the cytotoxicity at 10 µM is -11.2%. With `CC(C)(CN1CCC(Cc2cccc(C(=O)O)c2)C1)N1CCOCC1` (stereo unspecified) the figure was 3.98%. Take `CCCN(CCC)S(=O)(=O)N(C)Cc1ccncc1`: the cytotoxicity at 10 µM was determined as 12.2%.

As to `CCOc1cc(C(=O)N2CCCC(n3nc(C)nc3C)C2)ccn1` (stereo unspecified), the cytotoxicity at 10 µM was -5.99%.

`COCCNC(=O)Nc1ccn(-c2cccc(C(F)(F)F)c2)n1`: the cytotoxicity at 10 µM was -1.94%. In the case of `CC(C)=Cc1c(-c2ccccc2)ncn1CCN(C)S(C)(=O)=O` it was -0.334%; in that of `CN(C)CC1CN(C(=O)Cc2ccccc2)Cc2nccn2C1` (stereo unspecified), -115%.

Turning to `O=C(c1ccc(Cl)cc1F)N1CCC(Cn2cc(CO)nn2)CC1`, the cytotoxicity at 10 µM is -1.36%. On to `CCOCc1ccccc1CNc1ccc2nncn2n1`, for which the cytotoxicity at 10 µM worked out at 0.84%. In the case of `CCCC1COCCN1Cc1ccc(NC(C)=O)cc1` (stereo unspecified) it was -145%.
